In ChEMBL document CHEMBL1154781, “Synthesis and antimicrobial activity of some new N-acyl substituted phenothiazines” (2009):
≈ marks a conversion by molar mass, not a printed value. Calls of active or inactive are those of the source. No cut-off for these calls is given here.

Experiments:
Candida albicans [1] = test: Antifungal activity against Candida albicans NCIM 300 at >50 ug/ml after 2 to 3 days by serial plate dilution method; assay type: functional, organism-based
Summary of the method: (§1)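 For the fungal lawn, a loopful of each strain was suspended in 3 ml normal saline and spread on agar plates. Excess suspension was decanted and the plates were dried 1 h at 37 °C. Wells were punched and labeled. Plates, including a triplicate control, were held at 37 °C for 2–3 days. Zones of inhibition and MIC were recorded against fluconazole as standard.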

Aspergillus fumigatus [2] = test: Antifungal activity against Aspergillus fumigatus NCIM 902 after 2 to 3 days by serial plate dilution method; assay type: functional; summary of the method: as §1
Aspergillus niger [3] = test: Antifungal activity against Aspergillus niger NCIM 617 after 2 to 3 days by serial plate dilution method; assay type: functional; summary of the method: as §1
Aspergillus niger [4] = test: Antifungal activity against Aspergillus niger NCIM 617 at 10 ug/ml after 2 to 3 days by serial plate dilution method; assay type: functional; settings: read-out: IZ; summary of the method: as §1
Escherichia coli [5] = test: Antibacterial activity against Escherichia coli ATCC 25922 after 24 hrs by disc diffusion method; assay type: functional; settings: ATCC 25922, 24 h
Summary of the method: (§2)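 Bacterial strains tested on discs at each concentration, placed in triplicate in nutrient agar seeded with fresh bacteria; incubated 37 °C for 24 h. Ciprofloxacin served as reference, with solvent and growth controls. Zones of inhibition and MICs were recorded.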

Aspergillus flavus [6] = test: Antifungal activity against Aspergillus flavus NCIM 524 after 2 to 3 days by serial plate dilution method; assay type: functional; summary of the method: as §1
Aspergillus fumigatus [7] = test: Antifungal activity against Aspergillus fumigatus NCIM 902 at 10 ug/ml after 2 to 3 days by serial plate dilution method; assay type: functional; settings: read-out: IZ; summary of the method: as §1
Bacillus subtilis [8] = test: Antibacterial activity against Bacillus subtilis ATCC 11774 at >50 ug/ml after 24 hrs by disc diffusion method; assay type: functional, organism-based; summary of the method: as §2
Escherichia coli [9] = test: Antibacterial activity against Escherichia coli ATCC 25922 at 10 ug/ml after 24 hrs by disc diffusion method; assay type: functional; settings: ATCC 25922, 24 h, read-out: IZ; summary of the method: as §2
Staphylococcus aureus [10] = test: Antibacterial activity against Staphylococcus aureus ATCC 25923 at >50 ug/ml after 24 hrs by disc diffusion method; assay type: functional, organism-based; summary of the method: as §2
Aspergillus flavus [11] = test: Antifungal activity against Aspergillus flavus NCIM 524 at 10 ug/ml after 2 to 3 days by serial plate dilution method; assay type: functional; settings: read-out: IZ; summary of the method: as §1
Pseudomonas aeruginosa [12] = test: Antibacterial activity against Pseudomonas aeruginosa ATCC 27853 at >50 ug/ml after 24 hrs by disc diffusion method; assay type: functional, organism-based; summary of the method: as §2
Bacillus subtilis [13] = test: Antibacterial activity against Bacillus subtilis ATCC 11774 at 15 ug/ml after 24 hrs by disc diffusion method; assay type: functional; settings: ATCC 11774, 24 h, read-out: IZ; summary of the method: as §2
Bacillus subtilis [14] = test: Antibacterial activity against Bacillus subtilis ATCC 11774 after 24 hrs by disc diffusion method; assay type: functional; settings: ATCC 11774, 24 h; summary of the method: as §2
Pseudomonas aeruginosa [15] = test: Antibacterial activity against Pseudomonas aeruginosa ATCC 27853 after 24 hrs by disc diffusion method; assay type: functional; settings: ATCC 27853, 24 h; summary of the method: as §2
Aspergillus niger [16] = test: Antifungal activity against Aspergillus niger NCIM 617 at >50 ug/ml after 2 to 3 days by serial plate dilution method; assay type: functional, organism-based; summary of the method: as §1
Staphylococcus aureus [17] = test: Antibacterial activity against Staphylococcus aureus ATCC 25923 at after 24 hrs by disc diffusion method; assay type: functional; settings: ATCC 25923, 24 h; summary of the method: as §2
Staphylococcus aureus [18] = test: Antibacterial activity against Staphylococcus aureus ATCC 25923 at 10 ug/ml after 24 hrs by disc diffusion method; assay type: functional; settings: ATCC 25923, 24 h, read-out: IZ; summary of the method: as §2
Pseudomonas aeruginosa [19] = test: Antibacterial activity against Pseudomonas aeruginosa ATCC 27853 at 10 ug/ml after 24 hrs by disc diffusion method; assay type: functional; settings: ATCC 27853, 24 h, read-out: IZ; summary of the method: as §2
Candida albicans [20] = test: Antifungal activity against Candida albicans NCIM 300 at 10 ug/ml after 2 to 3 days by serial plate dilution method; assay type: functional; settings: read-out: IZ; summary of the method: as §1
Candida albicans [21] = test: Antifungal activity against Candida albicans NCIM 300 after 2 to 3 days by serial plate dilution method; assay type: functional; summary of the method: as §1
Escherichia coli [22] = test: Antibacterial activity against Escherichia coli ATCC 25922 at >50 ug/ml after 24 hrs by disc diffusion method; assay type: functional, organism-based; summary of the method: as §2

Row | Compound | MIC (Aspergillus fumigatus [2]) [µg/mL] | MIC (Aspergillus niger [3]) [µg/mL] | zone of inhibition at 10 µg/mL (Aspergillus niger [4]) [mm] | MIC (Escherichia coli [5]) [µg/mL] | MIC (Aspergillus flavus [6]) [µg/mL] | zone of inhibition at 10 µg/mL (Aspergillus fumigatus [7]) [mm] | zone of inhibition at 10 µg/mL (Escherichia coli [9]) [mm] | zone of inhibition at 10 µg/mL (Aspergillus flavus [11]) [mm] | Activity (Pseudomonas aeruginosa [12]) | zone of inhibition at 15 µg/mL (Bacillus subtilis [13]) [mm] | MIC (Bacillus subtilis [14]) [µg/mL] | MIC (Pseudomonas aeruginosa [15]) [µg/mL] | MIC (Staphylococcus aureus [17]) [µg/mL] | zone of inhibition at 10 µg/mL (Staphylococcus aureus [18]) [mm] | zone of inhibition at 10 µg/mL (Pseudomonas aeruginosa [19]) [mm] | zone of inhibition at 10 µg/mL (Candida albicans [20]) [mm] | MIC (Candida albicans [21]) [µg/mL] | other results
1 | CC(=O)c1ccc2c(c1)N(C(=O)CN1C(=O)CCC1=O)c1ccccc1S2 | 15 (≈ 39.4 µM) | 20 (≈ 52.6 µM) | 26 | 10 (≈ 26.3 µM) | 25 (≈ 65.7 µM) | 13 | 24 | 20 | inactive | – | – | – | – | – | – | – | – | Activity (Candida albicans [1]): inactive; Activity (Bacillus subtilis [8]): inactive; Activity (Staphylococcus aureus [10]): inactive
2 | CC(=O)c1ccc2c(c1)N(C(=O)CN1C(=O)C=CC1=O)c1ccccc1S2 | 30 (≈ 79.3 µM) | – | – | 20 (≈ 52.9 µM) | 25 (≈ 66.1 µM) | 16 | 18 | 18 | – | 16 | 15 (≈ 39.6 µM) | 15 (≈ 39.6 µM) | 15 (≈ 39.6 µM) | 16 | 17 | – | – | Activity (Candida albicans [1]): inactive; Activity (Aspergillus niger [16]): inactive
3 | O=C1C=CC(=O)N1CC(=O)N1c2ccccc2Sc2ccccc21 | 20 (≈ 59.5 µM) | 20 (≈ 59.5 µM) | 17 | 10 (≈ 29.7 µM) | 20 (≈ 59.5 µM) | 15 | 20 | 18 | – | 16 | 15 (≈ 44.6 µM) | 15 (≈ 44.6 µM) | 15 (≈ 44.6 µM) | 15 | 17 | 17 | 20 (≈ 59.5 µM) | –
4 | O=C1CCC(=O)N1CC(=O)N1c2ccccc2Sc2ccc(C(F)(F)F)cc21 | 15 (≈ 36.9 µM) | 20 (≈ 49.2 µM) | 21 | 20 (≈ 49.2 µM) | 10 (≈ 24.6 µM) | 19 | 21 | 23 | – | 14 | 25 (≈ 61.5 µM) | 15 (≈ 36.9 µM) | 15 (≈ 36.9 µM) | 18 | 19 | 19 | 20 (≈ 49.2 µM) | –
5 | O=C1c2ccccc2C(=O)N1CC(=O)N1c2ccccc2Sc2ccccc21 | 15 (≈ 38.8 µM) | 10 (≈ 25.9 µM) | 23 | 10 (≈ 25.9 µM) | 10 (≈ 25.9 µM) | 20 | 22 | 22 | inactive | 17 | 15 (≈ 38.8 µM) | – | 10 (≈ 25.9 µM) | 20 | – | 17 | 10 (≈ 25.9 µM) | –
6 | O=C1C=CC(=O)N1CC(=O)N1c2ccccc2Sc2ccc(Cl)cc21 | 20 (≈ 53.9 µM) | 20 (≈ 53.9 µM) | 18 | 10 (≈ 27 µM) | 20 (≈ 53.9 µM) | 16 | 20 | 15 | – | – | – | 15 (≈ 40.5 µM) | 15 (≈ 40.5 µM) | 18 | 17 | 17 | 20 (≈ 53.9 µM) | Activity (Bacillus subtilis [8]): inactive
7 | O=C1CCC(=O)N1CC(=O)N1c2ccccc2Sc2ccccc21 | 20 (≈ 59.1 µM) | 20 (≈ 59.1 µM) | 19 | 10 (≈ 29.6 µM) | 15 (≈ 44.3 µM) | 19 | 24 | 24 | inactive | 18 | 15 (≈ 44.3 µM) | – | – | – | – | 17 | 15 (≈ 44.3 µM) | Activity (Staphylococcus aureus [10]): inactive
8 | O=C1c2ccccc2C(=O)N1CC(=O)N1c2ccccc2Sc2ccc(C(F)(F)F)cc21 | 10 (≈ 22 µM) | 10 (≈ 22 µM) | 21 | – | 10 (≈ 22 µM) | 18 | – | 22 | inactive | 14 | 25 (≈ 55 µM) | – | – | – | – | 21 | 10 (≈ 22 µM) | Activity (Escherichia coli [22]): inactive; Activity (Staphylococcus aureus [10]): inactive
9 | OC(Cn1cncn1)(Cn1cncn1)c1ccc(F)cc1F [FLUCONAZOLE] | 10 (≈ 32.7 µM) | 10 (≈ 32.7 µM) | 23 | – | 10 (≈ 32.7 µM) | 20 | – | 24 | – | – | – | – | – | – | – | 21 | 10 (≈ 32.7 µM) | –
10 | CC(=O)c1ccc2c(c1)N(C(=O)CN1C(=O)c3ccccc3C1=O)c1ccccc1S2 | 15 (≈ 35 µM) | 10 (≈ 23.3 µM) | 25 | 10 (≈ 23.3 µM) | 10 (≈ 23.3 µM) | 19 | 21 | 22 | inactive | 16 | 15 (≈ 35 µM) | – | 10 (≈ 23.3 µM) | 19 | – | 14 | 10 (≈ 23.3 µM) | –
11 | O=C1C=CC(=O)N1CC(=O)N1c2ccccc2Sc2ccc(C(F)(F)F)cc21 | 30 (≈ 74.2 µM) | 20 (≈ 49.5 µM) | 19 | 10 (≈ 24.7 µM) | 20 (≈ 49.5 µM) | 10 | 19 | 19 | – | 17 | 15 (≈ 37.1 µM) | 15 (≈ 37.1 µM) | – | – | 19 | 19 | 20 (≈ 49.5 µM) | Activity (Staphylococcus aureus [10]): inactive
12 | O=C(O)c1cn(C2CC2)c2cc(N3CCNCC3)c(F)cc2c1=O [CIPROFLOXACIN] | – | – | – | – | – | – | – | – | – | 22 | 10 (≈ 30.2 µM) | 10 (≈ 30.2 µM) | 10 (≈ 30.2 µM) | 21 | 23 | – | – | –
13 | O=C1c2ccccc2C(=O)N1CC(=O)N1c2ccccc2Sc2ccc(Cl)cc21 | 10 (≈ 23.8 µM) | 10 (≈ 23.8 µM) | 24 | 10 (≈ 23.8 µM) | 10 (≈ 23.8 µM) | 19 | 23 | 21 | – | 13 | 30 (≈ 71.3 µM) | 10 (≈ 23.8 µM) | 10 (≈ 23.8 µM) | 19 | 18 | 18 | 10 (≈ 23.8 µM) | –
14 | O=C1CCC(=O)N1CC(=O)N1c2ccccc2Sc2ccc(Cl)cc21 | 20 (≈ 53.6 µM) | 20 (≈ 53.6 µM) | 23 | 15 (≈ 40.2 µM) | 25 (≈ 67.1 µM) | 18 | 16 | 12 | – | 14 | 30 (≈ 80.5 µM) | 15 (≈ 40.2 µM) | 30 (≈ 80.5 µM) | 12 | 16 | 13 | 25 (≈ 67.1 µM) | –
